Laboratory results published in ChEMBL document CHEMBL1136957, “Semisynthesis and antiproliferative evaluation of a series of 3'-aminoflavones” (Bioorg Med Chem Lett, 2009).
The source made the active and inactive calls. The rule behind the calls is not given here.

Tests used:
[1] = system: KB; assay: Cytotoxicity against human KB cells at 1 uM after 72 hrs by MTS assay; assay type: functional
[2] = system: KB; assay: Cytotoxicity against human KB cells after 72 hrs by MTS assay; assay type: functional, cell-based
[3] = system: HL-60; assay: Induction of apoptosis in human HL60 cells assessed as caspase 3/7 activation at 1 uM relative to control; assay type: functional
Method in brief: (§1)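 Apoptosis read in HL60 human leukemia cells as caspase 3/7 activity, using DEVD-AMC as substrate. Reported as the optimal compound concentration with fold activation.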

[4] = Inhibition of tubulin assembly at 66 uM
Method in brief: (§2)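 Tubulin assembly inhibition run by the Zavala and Guenard method. Reported as percent inhibition at 6.6 x 10^-5 M, or as IC50 for selected compounds.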

[5] = system: HL-60; assay: Induction of apoptosis in human HL60 cells assessed as caspase 3/7 activation at 100 uM relative to control; assay type: functional; method in brief: as §1
[6] = system: HL-60; assay: Induction of apoptosis in human HL60 cells assessed as caspase 3/7 activation at 10 uM relative to control; assay type: functional; method in brief: as §1
[7] = Ratio of IC50 for drug to deoxypodophyllotoxin for tubulin assembly
Method in brief: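 Inhibition of tubulin assembly was run by the Zavala and Guénard method. Compounds were screened at 6.6 × 10^-5 M, and an IC50 was determined only for the most antiproliferative ones. The value is that IC50 divided by the IC50 of deoxypodophyllotoxin, the reference.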

[8] = Inhibition of tubulin assembly; method in brief: as §2
[9] = system: HL-60; assay: Induction of apoptosis in human HL60 cells assessed as caspase 3/7 activation at 0.1 uM relative to control; assay type: functional; method in brief: as §1

SMILES | inhibition at 1 µM [1] | IC50 [2] | fold change (FC) [3] | fold change (FC) [5] | further results
COc1ccc(-c2cc(=O)c3c(O)c(OC)c(OC)c(OC)c3o2)cc1N | 83% | 160 nM | 6 | – | inhibition [4]: 27%
COc1ccc(-c2cc(=O)c3c(O)c(OC)c(OC)c(OC)c3o2)cc1 [GARDENIN B] | 28% | – | – | 3.8 | –
COc1ccc(-c2cc(=O)c3c(OC)c(OC)c(OC)c(OC)c3o2)cc1 [TANGERETIN] | 12% | – | – | inactive | –
COc1ccc(-c2cc(=O)c3c(O)cc(O)cc3o2)cc1N | 7% | – | – | 4 | –
COc1cc(O)c2c(=O)cc(-c3ccc(OC)c(N)c3)oc2c1 | 30% | – | – | inactive | –
COc1ccc(-c2oc3c(OC)c(OC)c(OC)c(O)c3c(=O)c2Br)cc1[N+](=O)[O-] | 23% | – | – | – | –
COc1ccc(-c2cc(=O)c3c(O)c(OC)c(OC)c(OC)c3o2)cc1[N+](=O)[O-] | 2% | – | – | – | –
COc1ccc(-c2cc(=O)c3c(OC)c(OC)c(OC)c(OC)c3o2)cc1[N+](=O)[O-] | 3% | – | – | – | –
COc1ccc(-c2oc3c(OC)c(OC)c(OC)c(O)c3c(=O)c2Cl)cc1N | 86% | 140 nM | 4.5 | – | inhibition [4]: 15%
COc1ccc(-c2cc(=O)c3c(OC)c(OC)c(OC)c(OC)c3o2)cc1N | 6% | – | – | inactive | –
COc1ccc(-c2oc3c(OC)c(OC)c(OC)c(O)c3c(=O)c2Br)cc1N | 55% | – | 3.6 | – | –
COc1ccc(-c2cc(=O)c3c(O)c(OC)c(OC)c(OC)c3o2)cc1O | – | 80 nM | 3.8 | – | fold change (FC) [6]: 5.2; Ratio IC50 [7]: 27; IC50 [8]: 86000 nM
COc1ccc(-c2oc3c(OC)c(OC)c(OC)c(O)c3c(=O)c2OC)cc1O | 92% | 20 nM | – | – | fold change (FC) [9]: 5.7; Ratio IC50 [7]: 3; IC50 [8]: 10000 nM
